# Screening data as filed in PubChem.
# Hits are enriched below; roughly 2.4% of the tested compounds scored in any of these assays.
# HSV augment: increases HSV replication in cells; actives 0.005% (n = 220,000); HSV replication augmentation in cells, fold increase; maximum fold increase; in the data active means maximum fold increase above about 1.5; inconclusive means no clear call, values can overlap the other calls; tested in PC3 cells
# ROMK mod: modulators of human ROMK potassium channel; P48048; Tet-inducible ROMK, thallium flux fluorescence; actives lie on both sides; B-score at 10 µM; actives 2% (n = 130,000); AID 1918;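 active means signal ratio slope over the read window, or its plate-corrected B-score, at least 3 SD from the plate mean, either direction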;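 further: B-score of the F/F0 ratio slope over 7 to 12 s after thallium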
# Target sequence (P48048 whole entry, looked up): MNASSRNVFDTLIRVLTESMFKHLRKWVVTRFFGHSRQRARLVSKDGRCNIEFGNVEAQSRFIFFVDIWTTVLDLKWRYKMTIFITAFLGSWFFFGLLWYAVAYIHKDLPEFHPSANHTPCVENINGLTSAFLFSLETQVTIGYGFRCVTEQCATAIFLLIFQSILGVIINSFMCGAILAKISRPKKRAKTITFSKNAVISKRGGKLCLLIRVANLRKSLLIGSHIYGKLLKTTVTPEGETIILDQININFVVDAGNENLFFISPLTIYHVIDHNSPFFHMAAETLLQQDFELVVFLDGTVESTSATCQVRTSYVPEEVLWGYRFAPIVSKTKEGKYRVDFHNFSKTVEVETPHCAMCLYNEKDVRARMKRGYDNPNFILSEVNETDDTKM
# INS promoter inh: TRM-6 insulin promoter activity inhibition. AID 1273. actives 0.9% (n = 130,000). TRM-6 cells (human fetal islet line), insulin promoter-eGFP reporter, imaging; reporter expression induced with tamoxifen. inhibition, % at 2 µM;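 active means inhibition above the mean plus 3 SD, with well images judged a real hit on visual review, cut at about 60% in these data, passing the limit was not always enough; inconclusive means inhibition over the cutoff but images rejected on review; inactive means inhibition not above the cutoff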
# MT stabilizer: microtubule stabilization, imaging screen; HeLa tubulin immunostaining HCS, 24 h; share of cells brighter than vehicle mean+2SD; % tubulin-high responders, % at 10 µM; actives 0.83% (n = 200,000); AID 2205;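 active means plate Z-score above 3 for both tubulin-high and condensed-nucleus cell shares, with cell loss under 80%, at 10 µM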;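 further: anti alpha tubulin signal scored within the nucleus-defined area of each cell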
# b-catenin transl: alters nuclear translocation of beta-catenin in HeLa cells. immunofluorescence imaging. actives 0.3% (n = 190,000). nuclear translocation activity, % at 5 µM;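 active means nuclear translocation activity above 50% at 5 µM, with a well cell count of 50 or more; inconclusive means wells under 50 cells across six images, flagged as toxic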;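 further: per-cell ratio of nuclear to cytoplasmic median beta-catenin stain intensity; plate controls were DMSO negative control for no effect and GSK-3 inhibitor IX positive control for full effect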
#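 Assay system: human HeLa cells, native beta-catenin; doses: 5 µM primary, 0.02–20 µM confirmation; incubation: compound treatment 24 h, 37°C, 5% CO2; technique: fluorescence imaging of beta-catenin antibody stain plus DAPI; measure: % activation, nuclear-to-cytoplasmic median beta-catenin signal ratio per cell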
# Numbers without * were called inactive; i = inactive; ? = inconclusive; . = not tested or not shown.
SMILES,HSV augment,ROMK mod,INS promoter inh,MT stabilizer,b-catenin transl
CC1=NNC(=O)/C1=C\c1cn(-c2ccccc2)nc1-c1cccs1,i,-0.15,-20,53,?
O=C(Nc1ccc(Cl)cc1)c1cc2nc(-c3ccco3)cc(C(F)(F)F)n2n1,i,0.23,71*,6,-4
CCc1nnc(NC(=O)c2ccc(Cl)c(S(=O)(=O)N3CCc4ccccc43)c2)s1,i,-2.5,.,3,-4
Cc1ccc(CNC(=O)CSc2c3c(nc4ccc(Cl)cc24)CCCC3)o1,i,-2.5*,.,2,.
CCN(CC)c1ccc(NC(=O)c2cccc(OC)c2)c(C)c1,i,.,33,53*,.
COC(=O)c1ccccc1NC(=O)CN(c1ccc(OC)cc1)S(C)(=O)=O,i,0.11,-88,29*,2
CCOc1cc(NC(=S)NCCCN2CCOCC2)c(OCC)cc1NC(=O)c1ccc(C)cc1,i,.,38,4,0
CCn1cc(C(=O)N2CCCc3ccccc32)c2cc(OC)c(OC)cc2c1=O,.,.,.,6,2
COc1cc(CN2CCN(C(=O)CC(C)C)CC2)cc(OC)c1O,i,.,26,2,-8
COc1ccc(-c2noc(=O)n2Cc2cc(C)ccc2C)cc1,i,0.37,-11,11*,4
Cc1nc2cc(C(F)(F)F)ccc2n1C,i,-0.65,75*,3,0
COC(=O)c1c(-c2ccc(OC)c(OC)c2)csc1N,i,.,80*,4,.
CCOC(=O)N1CCN(C(=O)c2ccccc2CCc2ccccc2)CC1,i,.,-93,3,.
Cc1cccc2nc(COc3ccc(Cl)c4cccnc34)cn12,i,-1.1,-14,2,0
COc1ccc(C(=O)c2sc(NC(C)C)nc2N)cc1OC,i,-4.2*,14,5,1
O=C(NC12CC3CC(CC(C3)C1)C2)C12CC3CC(C1)CC(n1cnc(Cl)n1)(C3)C2,i,.,.,1,-1
Cc1ccc2oc(-c3cccc(NC(=S)NC(=O)c4cccs4)c3)nc2c1,i,.,.,6,2
CCOC(=O)c1cnc2ccc(OCC)cc2c1N1CCN(C)CC1,i,.,.,7,-8
Cc1cc2nc(CCN3CCOCC3)n(S(=O)(=O)c3ccc(C(C)(C)C)cc3)c2cc1C,i,-0.047,86*,3,0
Cc1ccc(S(=O)(=O)NC2=NCN(Cc3cccnc3)CN2)cc1,i,0.58,.,4,-6
Clc1ccc(-c2nn3c(-c4ccccc4)nnc3s2)cc1,i,.,-19,4,1
CC(C)c1ccc2c(c1)[C@H]1OCC[C@H]1[C@@H](c1cccs1)N2,i,0.38,-10,20*,36
O=C(Nc1ccc(Cl)cc1C(F)(F)F)C(Sc1nnc(-c2cccs2)o1)c1ccccc1 (stereo unspecified),i,0.23,-12,14*,33
CC(C)c1ccc(C2C3=C(COC3=O)Nc3cc4c(cc32)OCO4)cc1 (stereo unspecified),i,-0.89,.,5,74*
COCCCN=C1NN=C(c2cc(C)n(Cc3ccccc3Cl)c2C)CS1,i,0.27,-45,15*,76*
SMILES,HSV augment,ROMK mod,INS promoter inh,MT stabilizer,b-catenin transl
CCOC(=O)c1[nH]c(C)c(C(=O)OC(C)C(=O)Nc2ncc(Cl)cc2Cl)c1C (stereo unspecified),i,.,40,42*,0
Cc1ccc(O)c(-c2cc(-c3cccc(Br)c3)n[nH]2)c1,i,0.64,54,18*,0
O=C1OC(c2ccccc2)/C(=C(/O)c2ccc(Cl)cc2)C1=O (stereo unspecified),i,-0.7,75*,2,.
O=C(C1=C[C@@H](c2csc3ccccc23)C[C@@H](OCc2ccc(CO)cc2)O1)N1CCN(Cc2ccc3c(c2)OCO3)CC1,.,.,.,22*,49
CS(=O)(=O)NCCCNc1c(Cl)cccc1[N+](=O)[O-],i,-0.037,74*,2,0
CCN(CC)c1ccc(-c2nn3c(-c4ccccc4OC)nnc3s2)cc1,i,3.9*,.,21,.
Clc1ccc(-c2nc(/C=N/N3CCOCC3)c3ccccn23)cc1,i,-2.4,.,2,-1
COc1cccc(Oc2nnnn2-c2ccccc2)c1,i,0.95,.,5,2
CCOc1ccc(N(CC(=O)NC2CCCC2)S(=O)(=O)c2c(C)[nH]c(=O)[nH]c2=O)cc1,i,.,.,7,-3
CC(C(=O)N1CCc2ccccc21)N1CCc2ccccc2C1 (stereo unspecified),i,.,16,2,2
O=S(CC1CC1(Cl)Cl)CC1CC1(Cl)Cl (stereo unspecified),i,.,7,2,2
CN(C)c1ccc(/C=C/C(=O)c2c(O)c3ccccc3oc2=O)cc1,?,.,.,.,-1
CCc1nc(Nc2ccc3c(c2)OCO3)c2oc3ccccc3c2n1,.,.,79*,2,-1
C=CCN1C(=O)/C(=C/c2ccc(OC(C)=O)c(OCC)c2[N+](=O)[O-])SC1=S,i,0.58,25,3,4
COc1ccc(/C=N/NC(=O)c2cccc(Br)c2)cc1Cn1cc(Cl)cn1,i,.,29,41*,.
O=C(Nc1nc2ccccc2s1)C1CC(=O)N(c2ccc(Br)cc2)C1 (stereo unspecified),i,-0.22,67*,2,2
COc1ccc(NC(=O)c2cc(-c3ccccc3OC)on2)cc1,i,1.1,.,51*,145*
COc1ccc(C(=O)/C=C/NCc2ccc(F)cc2)cc1OC,i,.,.,.,2
CC(C)n1cc(/C=C2\NC(=O)N(c3cccc(Cl)c3)C2=O)c2ccccc21,i,-0.3,17,22*,.
Cn1c(=O)[nH]c(=O)c2c1ncn2CCCc1ccccc1,i,-1.4,.,12,-3
CCOC(=O)CNNC(=O)Nc1ccc(Cl)c(Cl)c1,.,0.52,75*,1,1
Cc1ccc(CO/N=C/C2=C(Cl)c3ccccc3CC2)cc1,i,-0.61,79*,2,-4
Cc1cc(C(=O)Nc2sc3c(c2C#N)CCCC3)no1,i,3.6*,.,18*,-1
Cc1ccc(OCC(=O)N/N=C/c2cccn2C)cc1,i,.,71*,2,.
CC1=CC(C)(C)N(S(=O)(=O)c2ccc(F)cc2)c2ccccc21,i,1.6,6,25*,0
N#Cc1c(N)oc(-c2ccc3c(c2)OCO3)c1-c1ccc2c(c1)OCO2,i,-0.45,-14,2,.
Nc1c2c(=O)oc(-c3ccccc3)cc2nn1-c1ccccc1,.,.,54,29*,.
CCOC(=O)C1CCN(C(=O)COc2ccc(Br)cc2Br)CC1,i,-0.35,.,5,-1
